Test results as given in ChEMBL document CHEMBL1122141, “Potential radiosensitizing agents. 4. 2-Nitroimidazole nucleosides” (J Med Chem, 1982).

Experiments:
[1] = Partition coefficient of the compound; format: ADME; conditions: octanol/water
V79 [2] = experiment: In vitro radiosensitizing activity against V-79 hypoxic cells was determined in the presence of the sensitizer under nitrogen at a concentration of 1.0 mM; format: functional, Cricetulus griseus
In short: (§1)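 Asynchronous monolayer V-79 Chinese hamster cells from exponential cultures, plated in dishes and made hypoxic by purging sealed containers with 95% nitrogen/5% CO2. Drug exposure was 1 h at 37 °C under hypoxia, followed by cobalt-60 irradiation (~240 rad/min, 400–2700 rad). Colonies were grown 6 days at 37 °C, then fixed in ethanol, stained with methylene blue and counted. SER = D0 of hypoxic controls / D0 of drug-treated hypoxic cells.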

V79 [3] = experiment: In vitro radiosensitizing activity against V-79 hypoxic cells was determined in the presence of the sensitizer under nitrogen at a concentration of 0.25 mM; format: functional, Cricetulus griseus; in short: as §1
V79 [4] = experiment: In vitro radiosensitizing activity against V-79 hypoxic cells was determined in the presence of the sensitizer under nitrogen at a concentration of 0.5 mM; format: functional, Cricetulus griseus; in short: as §1
V79 [5] = experiment: In vitro radiosensitizing activity against V-79 Hypoxic cells was determined in the presence of the sensitizer under nitrogen at a concentration of 0.1 mM; format: functional, Cricetulus griseus; in short: as §1
V79 [6] = experiment: In vitro radiosensitizing activity against V-79 hypoxic cells was determined in the presence of the sensitizer under nitrogen at a concentration of 0.05 mM; format: functional, Cricetulus griseus; in short: as §1

Work on O=C(OC[C@H]1O[C@@H](n2ccnc2[N+](=O)[O-])[C@H](OC(=O)c2ccccc2)[C@@H]1OC(=O)c1ccccc1)c1ccccc1 yielded a Partition coefficient [1] of 15.66 and an SER (V79 [2]; in the assay text read “0.01 mM” for “1.0 mM”) of 1.

For O=[N+]([O-])c1nccn1C1SC(CO)C(O)C(O)C1O (stereo not drawn), the Partition coefficient [1] was 0.22, the SER (V79 [3]) was 1.2 and the SER (V79 [4]) was 1.4. The SER (V79 [2]) was 1.7.

For O=[N+]([O-])c1nccn1C1OC(CO)C(O)C(O)C1O (stereo not drawn), the Partition coefficient [1] was 0.04 and the SER (V79 [2]) was 1.

For CC(=O)OCC1OC(n2ccnc2[N+](=O)[O-])C(OC(C)=O)C(OC(C)=O)C1OC(C)=O (stereo not drawn), the Partition coefficient [1] was 3.31 and the SER (V79 [5]) was 1.2.

COC(=O)C1(n2ccnc2[N+](=O)[O-])CC(OC(C)=O)C(NC(C)=O)C(C(OC(C)=O)C(COC(C)=O)OC(C)=O)O1 (stereo not drawn) showed a Partition coefficient [1] of 2.56, an SER (V79 [3]) of 1.2 and an SER (V79 [4]) of 1.4. The SER (V79 [2]) was 1.6.

For CC(=O)OCC1SC(n2ccnc2[N+](=O)[O-])C(OC(C)=O)C(OC(C)=O)C1OC(C)=O (stereo not drawn), the Partition coefficient [1] was 4.22 and the SER (V79 [6]) was 1.1.

Compound O=[N+]([O-])c1nccn1C1O[C@H](CO)[C@@H](O)[C@H]1O (stereo partly drawn) has a Partition coefficient [1] of 0.07 and an SER (V79 [4]) of 1.4.
